Results reported in ChEMBL document CHEMBL4513216, “Probing the Open Global Health Chemical Diversity Library for Multistage-Active Starting Points for Next-Generation Antimalarials” (ACS Infect Dis, 2020).

Test: Toxicity liver stage against HepG2, at 10uM
Assay type: cell-based
Design: test concentration 10 uM, cell line HepG2-A16-CD81EGFP
Details: human, HepG2-A16-CD81EGFP cells; read-out: INHIBITION
Method in brief: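 Uninfected HepG2-A16-CD81EGFP cells, 3 × 10^3 per well, 1536-well, plated on prespotted compound at 10 μM final, parasite-free screening media added to match infected plates; puromycin 10 μM positive, DMSO 0.5% negative; run in parallel with 48 h PbLuc assay at 37 °C, 5% CO2; viability by CellTiter-Glo luminescence, normalized to controls.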

Row | Structure (SMILES) | cytotoxicity at 10 µM
1 | CCS(=O)(=O)N1CC(=O)N(CCCc2ccccc2)CC(O)C1 (stereo unspecified) | -5.64%
2 | CCCC1CN(CCOC)C(=O)c2cccnc2O1 (stereo unspecified) | 5.42%
3 | CC(C)CCNC(=O)c1ccc(-n2cnc3ccccc3c2=O)cc1 | -6.17%
4 | Cc1cc(NCCO)nc2[nH]nc(N)c12 | -51.7%
5 | CC(=O)c1c(C)nn(CC(=O)Nc2ccc(F)cc2)c1C | -72%
6 | CC(C)OC(=O)CN1N=C(C(=O)N2CCCC2)S(=O)(=O)c2ccccc21 | -2.93%
7 | O=C(NCc1nc2ccccc2[nH]1)c1cnn2c1OCCC2 | 0.0962%
8 | CC(NC(=O)C1CN(c2ncnc3c2nnn3C)C1)c1ccccc1 (stereo unspecified) | 2.8%
9 | CC(=O)N1CC(c2ncn(C(C)C)n2)c2cc(C(=O)NC(C)C)ccc21 (stereo unspecified) | 8.22%
10 | O=C(c1ccco1)N1CCc2onc(CN3CCCC3)c2C1 | 4.38%
11 | Cc1cccn2c(=O)cc(OC(=O)c3ccccc3Cl)nc12 | 10.7%
12 | O=C(N1CCOCC1)N1CCc2ncnc(NC3CC3)c2CC1 | -20.9%
13 | Cc1cccc(CN2C[C@@H]3CN(C(=O)c4ccsc4)C[C@@H]3C2=O)c1 | -18.8%
14 | Cc1cc(NC(=O)CCn2nc(C)c3ccccc32)n(C)n1 | 3.4%
15 | CCN(CC)C(=O)CSc1nc2cc(C)nc-2c(O)n1Cc1ccco1 | 3.49%
16 | Cc1nn(C)cc1S(=O)(=O)N(CCc1ccccc1)Cc1ccn(C)n1 | 1.43%
17 | CCc1c(C)nn2c(O)cc(C3CCN(C(=O)C4CC4)C3)nc12 (stereo unspecified) | 1.97%
18 | CNc1cc(C2CN(C(=O)c3cscn3)CCO2)nc(C)n1 (stereo unspecified) | 9.49%
19 | COc1cc2c(cc1CN1CCc3sccc3C1C)OCO2 (stereo unspecified) | 7.01%
20 | CC(C)C(=O)N1CCCC1c1nc(N(C)C)ncc1-c1ccc(Cl)cc1 (stereo unspecified) | 20.1%
21 | Cc1cc(N2CCOC(c3ccncn3)C2)ncn1 (stereo unspecified) | 2.91%
22 | Cc1nccc(CC2COCCN(c3cnccn3)C2)n1 (stereo unspecified) | 0.933%
23 | CC(=O)N1CCCC1c1cc(Nc2nnc(C)s2)nc(C)n1 (stereo unspecified) | -18.2%

Row | Structure (SMILES) | cytotoxicity at 10 µM
24 | O=S1(=O)NC(C2CCN(Cc3ccccn3)CC2)Nc2ccccc21 (stereo unspecified) | -33.6%
25 | Cc1cc(C(F)(F)F)c2c(C3CCCN(C(=O)C4CC4)C3)noc2n1 (stereo unspecified) | -25.1%
26 | O=C1NC2(Cc3ccccc31)CN(CC1CCNCC1)C2 | 10.8%
27 | CN(C)c1ccc(C(=O)N2CCCc3cc(OC(F)(F)F)ccc32)cn1 | -45.9%
28 | CCc1ccc2c(c1)C(CCNC(=O)CCc1ccsc1)C(=O)N2 (stereo unspecified) | -41.5%
29 | C1CC(CN2CCCCC2C2OCCO2)C1 (stereo unspecified) | -12.8%
30 | Cc1cc(N(Cc2cccs2)C2CC2)n2nc(C(F)(F)F)nc2n1 | -2.1%
31 | O=S(=O)(c1cc(F)ccc1N1CC(n2cccn2)C1)C(F)(F)F | 11.3%
32 | COc1cccc(CC2CCCN2Cc2nccn2C)c1 (stereo unspecified) | -6.16%
33 | COC(=O)CC(NC(=O)CCn1cccn1)c1ccc(C)cc1 (stereo unspecified) | 3.28%
34 | Cc1cc(C)cc(C(C)NCc2nnc(C)s2)c1 (stereo unspecified) | -5.77%
35 | COc1ccc(CN(C)Cc2c(C)noc2C)c(Br)c1OC | -0.2%
36 | Cc1noc(NCc2ccc(F)cc2)n1 | -5.92%
37 | CN(C)c1cccc(C2CCCN2Cc2nnnn2C2CC2)c1 (stereo unspecified) | 5.15%
38 | COc1cc(CNCCc2cc(F)cc3c2OCOC3)cc(OC)c1 | -1.51%
39 | CSC(C)CC(=O)N1CCC(n2ccnn2)CC1 (stereo unspecified) | -47.9%
40 | O=C(NS(=O)(=O)c1cnn(-c2ccccc2F)c1)c1ccco1 | -8.86%
41 | Cc1ccc(N(C)Cc2nnnn2C2CC2)c(C)c1 | 8.81%
42 | O=C(CN1CCOc2ccc(Cl)cc21)NCCCn1cccn1 | -0.174%
43 | Cc1cc(NC(=O)CSc2nc(=O)ccn2C(C)C)no1 | 0.841%
44 | COC(=O)CCCNC(=O)Nc1ccccc1OC | 6.45%
45 | CCCNC(=O)c1cccc2ncccc12 | -50.3%
46 | COc1ccccc1C(C)CC(=O)N1CCN(S(N)(=O)=O)CC1 (stereo unspecified) | -51.3%

Row | Structure (SMILES) | cytotoxicity at 10 µM
47 | N#Cc1cc(F)ccc1Cn1cnc(C2CCC2)cc1=O | -5.32%
48 | CCc1nc(CC(=O)NCC2(C(N)=O)CCOCC2)cs1 | -9.92%
49 | CCCN1CCC(NC(=O)NCCc2nc(CC)c(C)s2)CC1 | -19%
50 | Cc1cc(S(=O)(=O)N2CCCc3ccc(F)cc32)sc1C(=O)O | 18.1%
51 | Cn1ccnc1SCc1nc(C(C)(C)NC(=O)OC(C)(C)C)no1 | -0.679%
52 | Cn1cnc(S(=O)(=O)N2CCCC2)c1Cl | 15.1%
53 | CCNS(=O)(=O)c1ccc(C)c(C(=O)N(C)Cc2ccco2)c1 | 0.685%
54 | CN(Cc1ccccc1Br)C(=O)Cn1nc(-c2ccc(F)cc2)oc1=O | 9.46%
55 | Cc1nn(C(C)C)c(C)c1NC(=O)c1ccncc1 | -17.3%
56 | CCn1ccnc1CN1CCN(Cc2ccccn2)CC1C (stereo unspecified) | 14.3%
57 | Cc1nc(CN2CCC23CCN(Cc2ccoc2)CC3)cs1 | -109%
58 | CC(C)N(C)Cc1cc(=O)n2c(n1)CN(C(=O)c1ccc[nH]1)CCC2 | -105%
59 | CCOc1ccc(OCc2nc3c(c(=O)[nH]2)CCNC3)cc1 | 8.55%
60 | O=C(c1cn2cc(Cl)cnc2n1)N1CCOCC(O)(CN2CCCC2)C1 (stereo unspecified) | -8.42%
61 | OC1(CN2CCCC2)COCCN(c2nnc(-c3ccccc3)s2)C1 (stereo unspecified) | -10.1%
62 | CC1(C)CN(S(=O)(=O)N2CCOCC2)CC1c1ccccc1 (stereo unspecified) | 1.69%
63 | CN(Cc1n[nH]c2c1CCC2)c1nc(C2CCCC2)nc2c1CNC2 | -3.86%
64 | CCc1nc2c(N3CCC4(CC3)CC(=O)N(CC)C4)ncnc2o1 | -3.2%
65 | Cc1nnc(NCCn2nc(C)c(Cl)c2C)o1 | 1.91%
66 | COc1ccc(NC(=O)c2ccc(CN3CC[C@H](O)C3)cc2)c(OC)n1 | 6.21%
67 | O=C1CCCCN1CCCC(=O)N1CCC2(CC1)[C@H](O)C[C@@H]2O | 1.12%
68 | CN(C)c1nc2c(c(N(C)Cc3n[nH]c4c3CCCCC4)n1)CCNC2 | 2.95%
69 | Cc1ccc([C@@H]2CN(C(=O)c3cc[nH]c3)C[C@H]2NC(=O)C2CC2)cc1 | -7.59%

Row | Structure (SMILES) | cytotoxicity at 10 µM
70 | CCc1nc(CN(C)C(=O)c2cc(NC(C)=O)ccc2Cl)no1 | -1.71%
71 | Cc1cnccc1NCCn1ccnc1C1CCCCC1 | -4.2%
72 | Cc1ccc(OC2(C(=O)O)CCN(C(=O)c3ccsc3)CC2)cn1 | -4.09%
73 | O=C1NCCCc2[nH]c(C3CCCN(C(=O)C4CC4)C3)nc21 (stereo unspecified) | 3.55%
74 | Cc1nc[nH]c1CNCc1cccnc1N(C)C1CCCCC1 | 5.32%
75 | CC(O)CN1CC2(CCC1=O)CCN(C(=O)c1cnn(C)c1)CC2 (stereo unspecified) | 3.74%
76 | CCOC(=O)N1CCC(NCC2CCN(c3cnn(C)c(=O)c3)C2)CC1 (stereo unspecified) | 8.39%
77 | CCCN(CCO)C(=O)C1CCC(=O)N(Cc2ccc(Cl)cc2)C1 (stereo unspecified) | 10.4%
78 | COc1ccc(Cc2ncc3c(n2)CN(C(=O)C2COCCO2)C3)cc1 (stereo unspecified) | -0.579%
79 | Cc1cc2nc(-c3ccccc3)cc(NCC3CCCOC3)n2n1 (stereo unspecified) | -3.54%
80 | CCCOCC(=O)N1CCc2c(cccc2S(=O)(=O)N2CCOCC2)C1 | 2.71%
81 | COCc1cc(N(C)CCc2c(C)n[nH]c2C)ncn1 | 0.681%
82 | CC(=O)N1CCOC(CNC(=O)c2cccc(CCC(C)(C)O)c2)C1 (stereo unspecified) | 0.303%
83 | Cc1oc(-c2cccc(F)c2)nc1CN1CCOCS1(=O)=O | 2.74%
84 | CC(=O)NCC(=O)N1CCC(C2CCN(Cc3ccc(Cl)cc3)C2)CC1 (stereo unspecified) | -9.12%
85 | COc1ccc(CC2(CO)CCN(c3cc(N)ncn3)CC2)cc1 | -12.9%
86 | COCc1cc(NCCc2ccccn2)n2nccc2n1 | -0.464%
87 | COCCN1CCC(CN(CC2CCCO2)C(=O)COC)CC1 (stereo unspecified) | -21.1%
88 | Cn1c(Cn2ccnc2)nnc1C1CCCN(C2CCCCC2)C1 (stereo unspecified) | -13.2%
89 | CCn1ccnc1CN1CCC(CNC(=O)c2ccc(C)nc2)C1 (stereo unspecified) | -8.8%
90 | Nc1nccc(NCc2cc3n(n2)CCCN(C2CCCCC2)C3)n1 | -16%
91 | CCCc1cc(CNC(=O)C2CCOc3ccccc3C2)on1 (stereo unspecified) | -3.8%
92 | CCc1cc(O)nc(C2CCCN2C(=O)c2cc(C)no2)n1 (stereo unspecified) | 2.69%

Row | Structure (SMILES) | cytotoxicity at 10 µM
93 | Cc1cnn(C2CN(CC(=O)NCc3ccccn3)C2)c1 | -10.9%
94 | N#Cc1ccc(CN2CCC(c3ccnn3CCO)CC2)cc1 | -1.72%
95 | Cc1cc(C2CCCN2CC(=O)N(CCC#N)c2ccccc2F)on1 (stereo unspecified) | -1.5%
96 | CCN(CC)Cc1ccc(C(=O)N2CCN(CC(C)O)CC2)cc1 (stereo unspecified) | -12.6%
97 | O=C(NCCc1ccn(-c2ccccc2)n1)N1CCC1 | -0.361%
98 | Cc1cc(CN2CCOC(CN(C)c3cccnn3)C2)no1 (stereo unspecified) | 8.23%
99 | CN(C)C[C@H]1OC[C@@H]2CCN(S(=O)(=O)c3ccccc3)C[C@@H]21 | 1.44%
100 | Cc1nc(CC(=O)N2CCC(c3nn(C)c4ncccc34)CC2)cs1 | -18.9%
101 | CCOC1COC2(CCN(CC3CC3)CC2)C1 (stereo unspecified) | -106%
102 | O=C(c1ccc(F)cc1)N1CCC2(CCCN2CC2CC2)CC1 | 5.05%
103 | COCC(=O)NCc1cc(=O)n2c(n1)CN(CC1CC1)CCC2 | -88.5%
104 | c1cncc(CO[C@H]2CN(Cc3ccco3)[C@@H]3COC[C@H]23)c1 | -101%
105 | Cc1nc[nH]c1CN1CCc2nc3scc(C)c3c(=O)n2CC1 | -35.7%
106 | O=C(c1cc[nH]n1)N1CC[C@@H]2CN(Cc3ccncc3)S(=O)(=O)[C@@H]2CC1 | 10.5%
107 | COCCC(=O)N1C[C@H]2CN(Cc3cccc(C)n3)C(=O)[C@H]2C1 | 4.4%
108 | CC(C)CC(=O)N1CC[C@H]2N(C)CC[C@@]2(C(=O)Nc2cccnc2)CC1 | -96.9%
109 | O=C(NCc1cc(=O)n2c(n1)CN(CC1CCOC1)CCC2)C1CC1 (stereo unspecified) | -11.2%
110 | O=C([C@@H]1C[C@@H]2CCN(Cc3ccoc3)C[C@H]2O1)N1CCCC1 | -101%
111 | c1ccc(CN2CCO[C@H]3[C@H](OCCN4CCCC4)CC[C@@H]32)nc1 | -1.5%
